Active and inactive are the calls of the source. The calls are words filed in the database; no cut-off is given here. Square brackets hold non-standard residues; d marks the D form. Peptide text beside a SMILES is read from it. * marks the point of attachment. Piperazinyl(4-RhodamineB) = CCN(CC)c1ccc2c(-c3ccccc3C(=O)N3CCN(*)CC3)c3ccc(=[N+](CC)CC)cc-3oc2c1; X4 = CC(C)CCC[C@@H](C)[C@H]1CC[C@H]2[C@@H]3CC[C@H]4C[C@@H](OCC(=O)*)CC[C@]4(C)[C@H]3CC[C@]12C; X1 = CC(C)CCC[C@@H](C)[C@H]1CC[C@H]2[C@@H]3CCC4C[C@@H](O*)CC[C@]4(C)[C@H]3CC[C@]12C; Sta = CC(C)C[C@H](N)[C@@H](O)CC(=O)O; PEG4 = NCCOCCOCCOCCOCCC(=O)O; PEG3 = NCCOCCOCCOCCC(=O)O; X3 = CCCCCCCCCCCCCCCCO*; X2 = CCCCCCCCCCCCCCO*; βAla = NCCC(=O)O

Drawing on ChEMBL document CHEMBL1152850, “Efficient inhibition of the Alzheimer's disease beta-secretase by membrane targeting” (Science, 2008), this text covers inhibition and Activity for six molecules.

The target of assay [1] is Beta-secretase 1 (Homo sapiens) (UniProt P56817). Kind of assay: Inhibition of BACE1 mediated APP cleavage in human HeLa cells expressing swAPP at 200 nM by electrochemiluminescence assay. Format: cell-based.
For assay [2], the system named is HeLa. The assay can be described thus: Increase in alpha secretase mediated APP cleavage in human HeLa cells expressing swAPP at 2 uM after 4 hrs by immunoblot. Format: cell-based. Background: In western blotting, separated proteins are transferred to a membrane and probed.
In assay [3] the test system is HeLa. The assay can be described thus: Increase in alpha secretase mediated APP cleavage in human HeLa cells expressing swAPP assessed as alpha cleaved ectodomain of APP at 200 nM by electrochemiluminescence assay. In kind it is cell-based.
The subject of assay [4] is Drosophila. The assay can be described thus: Reduction on lethality of Drosophila UAS-APP/UAS-APP; UAS-BACE523/UAS-BACE523 flies expressing BACE mutant assessed as increase in survival by measuring eclosion numbers 4 mM dosed in diet. Format: functional, organism-based.
The next assay relates to Mus musculus. The assay can be described thus: Reduction in amyloid beta production in transgenic swAPP/PSDE9 mouse expressing APP KM670/671NL mutant and presenilin-1 […] at 10 mM dosed stereotaxically into hippocampus after 4 hrs. Format: functional, organism-based. A digest of the protocol:
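APPsw/PSΔE9 transgenic mice given a stereotaxic injection into the hippocampus, with DMSO as solvent control; hippocampal Aβ measured 4 hours later. Means ± SD, Student t test.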

Assay [5] concerns the target Beta-secretase 1 (Homo sapiens) (UniProt P56817). Kind of assay: Inhibition of BACE1 mediated APP cleavage in human HeLa cells expressing swAPP assessed as beta cleaved ectodomain of APP level using rhodamine-labeled compound at 0.1 mM. Format: cell-based. A digest of the protocol: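 HeLa-swAPP cells treated with a range of concentrations of the sterol-linked inhibitor; β-cleaved ectodomain detected by immunostaining and imaging, nuclei counterstained with DAPI.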

Assay [6] relates to Drosophila. The assay can be described thus: Reduction on lethality of Drosophila w:actin-GAL4/Cyo;UASDPsn/Tm3 flies expressing presenilin mutant assessed as increase in survival by measuring eclosion numbers 4 mM dosed in diet. In kind it is functional, organism-based.
Assay [7] deals with Beta-secretase 1 (Homo sapiens) (UniProt P56817). Kind of assay: Inhibition of BACE1 mediated APP cleavage in human HeLa cells expressing swAPP at 2 uM after 4 hrs by immunoblot. In kind it is cell-based.
Assay [8] concerns the target Beta-secretase 1 (Mus musculus) (UniProt P56818). The assay can be described thus: Inhibition of BACE1 mediated APP cleavage in mouse N2a cells expressing swAPP by electrochemiluminescence assay. In kind it is cell-based.
In assay [9] the target is Beta-secretase 1 (Homo sapiens) (UniProt P56817). Kind of assay: Inhibition of BACE1 mediated APP cleavage in human HeLa cells expressing swAPP assessed as amyloid beta production at 2 uM after 4 hrs by immunoblot. Format: cell-based.
The target is the same in assay [10]. The assay can be described thus: Inhibition of BACE1 mediated APP cleavage in human HeLa cells expressing swAPP assessed as amyloid beta production using rhodamine-labeled compound at 2 uM. In kind it is cell-based. The method, boiled down: (§1)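 Rhodamine-labeled inhibitors at 2 μM on HeLa-swAPP cells; medium analyzed by ECL for sAPPβ and Aβ40, with viability (percent survival). Means ± SD, representative of three independent experiments.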

The target is the same in assay [11]. Kind of assay: Inhibition of BACE1 mediated APP cleavage in human HeLa cells expressing swAPP assessed as as beta cleaved ectodomain of APP level using rhodamine-labeled compound at 2 uM. In kind it is cell-based. The method, boiled down: as §1
The target is the same in assay [12]. The assay can be described thus: Inhibition of BACE1 mediated APP cleavage in human HeLa cells expressing swAPP at 200 nM after 4 hrs. In kind it is cell-based. A digest of the protocol: (§2)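 HeLa-swAPP cells incubated with compounds at 20 nM or 200 nM for 4 hours; harvested medium assayed for sAPPβ and expressed as percent inhibition of β cleavage, mean ± SD.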

Assay [13] shares this target. Kind of assay: Inhibition of BACE1 mediated APP cleavage in human HeLa cells expressing swAPP at 20 nM after 4 hrs. In kind it is cell-based. A digest of the protocol:
as §2

Assay [14] shares this target. The assay can be described thus: Inhibition of BACE1 ectodomain relative to control.
For assay [15] the target is unchanged. Kind of assay: Inhibition of BACE1 mediated APP cleavage in human HeLa cells expressing swAPP assessed as as beta cleaved ectodomain of APP level. Format: cell-based.

Chain of Beta-secretase 1 (Homo sapiens) (P56817 whole entry, the tested form may be a part): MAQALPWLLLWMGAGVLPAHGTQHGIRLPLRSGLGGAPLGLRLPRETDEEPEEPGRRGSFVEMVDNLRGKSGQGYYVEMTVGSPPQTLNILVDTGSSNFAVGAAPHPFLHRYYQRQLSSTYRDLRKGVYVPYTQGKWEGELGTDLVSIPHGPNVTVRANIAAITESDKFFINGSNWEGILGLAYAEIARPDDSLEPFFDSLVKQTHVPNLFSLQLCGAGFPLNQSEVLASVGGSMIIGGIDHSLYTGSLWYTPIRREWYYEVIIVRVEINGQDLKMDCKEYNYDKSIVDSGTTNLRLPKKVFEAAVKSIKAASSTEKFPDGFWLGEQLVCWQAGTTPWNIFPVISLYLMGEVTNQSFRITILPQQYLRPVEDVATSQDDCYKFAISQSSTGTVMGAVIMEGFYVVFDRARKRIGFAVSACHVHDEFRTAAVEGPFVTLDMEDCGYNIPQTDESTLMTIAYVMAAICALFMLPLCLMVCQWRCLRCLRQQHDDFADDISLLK
Chain of Beta-secretase 1 (Mus musculus) (P56818 whole entry): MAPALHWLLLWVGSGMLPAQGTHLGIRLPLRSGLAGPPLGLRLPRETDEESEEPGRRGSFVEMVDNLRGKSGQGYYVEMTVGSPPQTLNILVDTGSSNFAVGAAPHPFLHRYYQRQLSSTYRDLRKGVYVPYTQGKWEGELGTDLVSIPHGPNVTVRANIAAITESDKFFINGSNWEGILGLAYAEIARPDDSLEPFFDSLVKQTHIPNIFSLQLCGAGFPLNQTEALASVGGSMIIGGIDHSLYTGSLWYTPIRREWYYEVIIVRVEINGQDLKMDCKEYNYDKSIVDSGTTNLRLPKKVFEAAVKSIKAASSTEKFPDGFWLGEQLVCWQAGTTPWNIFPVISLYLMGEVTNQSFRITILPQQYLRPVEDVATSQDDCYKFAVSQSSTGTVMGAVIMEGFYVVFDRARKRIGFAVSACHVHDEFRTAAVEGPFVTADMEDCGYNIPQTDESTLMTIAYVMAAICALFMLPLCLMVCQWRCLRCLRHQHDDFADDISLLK

Consider `CC(C)C[C@H](NC(=O)[C@H](CC(N)=O)NC(=O)[C@@H](NC(=O)[C@@H](N)CCC(=O)O)C(C)C)[C@@H](O)CC(=O)N[C@H](C(=O)N[C@@H](C)C(=O)N[C@@H](CCC(=O)O)C(=O)N[C@@H](Cc1ccccc1)C(=O)NCCOCCOCCOCCOCCC(=O)NCCOCCOCCOCCC(=O)NCCOCCOCCOCCOCCC(=O)NCCOCCOCCOCCC(=O)NCCOCCOCCOCCOCCC(N)=O)C(C)C` (H-EVN[Sta]VAEF[PEG4][PEG3][PEG4][PEG3][PEG4]-NH2), for which the inhibition result in assay [1] is “inactive”.

Turning to `CC(C)CCC[C@@H](C)[C@H]1CC[C@H]2[C@@H]3CCC4C[C@@H](OC(=O)C[C@H](NC(=O)CCOCCOCCOCCOCCNC(=O)CCOCCOCCOCCNC(=O)CCOCCOCCOCCOCCNC(=O)CCOCCOCCOCCNC(=O)CCOCCOCCOCCOCCNC(=O)[C@H](Cc5ccccc5)NC(=O)[C@H](CCC(=O)O)NC(=O)[C@H](C)NC(=O)[C@@H](NC(=O)C[C@H](O)[C@H](CC(C)C)NC(=O)[C@H](CC(N)=O)NC(=O)[C@@H](NC(=O)[C@@H](N)CCC(=O)O)C(C)C)C(C)C)C(N)=O)CC[C@]4(C)[C@H]3CC[C@]12C` (stereo partly specified) (H-EVN[Sta]VAEF[PEG4][PEG3][PEG4][PEG3][PEG4]D(X1)-NH2), the inhibition entry (with HeLa [2]; with HeLa [3]; in the assay with Drosophila [4]; in assay [5]; in the assay on Drosophila [6]; in assay [7]) was “Active” throughout. In addition, the inhibition result in assay [8], in assay [9], in assay [10] and in assay [11] was “Active” throughout. Further, the outcome in the assay with Mus musculus was Active.

On to `CCCCCCCCCCCCCCOC(=O)C[C@H](NC(=O)CCOCCOCCOCCOCCNC(=O)CCOCCOCCOCCNC(=O)CCOCCOCCOCCOCCNC(=O)CCOCCOCCOCCNC(=O)CCOCCOCCOCCOCCNC(=O)[C@H](Cc1ccccc1)NC(=O)[C@H](CCC(=O)O)NC(=O)[C@H](C)NC(=O)[C@@H](NC(=O)C[C@H](O)[C@H](CC(C)C)NC(=O)[C@H](CC(N)=O)NC(=O)[C@@H](NC(=O)[C@@H](N)CCC(=O)O)C(C)C)C(C)C)C(N)=O` (H-EVN[Sta]VAEF[PEG4][PEG3][PEG4][PEG3][PEG4]D(X2)-NH2), for which the inhibition result in assay [12] and in assay [13] was “Active” each time.

Consider `CCCCCCCCCCCCCCCCOC(=O)C[C@H](NC(=O)CCOCCOCCOCCOCCNC(=O)CCOCCOCCOCCNC(=O)CCOCCOCCOCCOCCNC(=O)CCOCCOCCOCCNC(=O)CCOCCOCCOCCOCCNC(=O)[C@H](Cc1ccccc1)NC(=O)[C@H](CCC(=O)O)NC(=O)[C@H](C)NC(=O)[C@@H](NC(=O)C[C@H](O)[C@H](CC(C)C)NC(=O)[C@H](CC(N)=O)NC(=O)[C@@H](NC(=O)[C@@H](N)CCC(=O)O)C(C)C)C(C)C)C(N)=O` (H-EVN[Sta]VAEF[PEG4][PEG3][PEG4][PEG3][PEG4]D(X3)-NH2), for which the inhibition entry in assay [12] and in assay [13] was “Active” throughout.

As to `CC(C)C[C@H](NC(=O)[C@H](CC(N)=O)NC(=O)[C@@H](NC(=O)[C@@H](N)CCC(=O)O)C(C)C)[C@@H](O)CC(=O)N[C@H](C(=O)N[C@@H](C)C(=O)N[C@@H](CCC(=O)O)C(=O)N[C@@H](Cc1ccccc1)C(N)=O)C(C)C` (HELM PEPTIDE1{E.V.N.[CC(C)C[C@H](N[*:1])[C@@H](O)CC(=O)[*:2]].V.A.E.F.[am]}$$$$V2.0), the inhibition entry (in the assay on Mus musculus; in assay [8]; in assay [15]) was “inactive” throughout. The inhibition result in assay [14] is “Active”.

For the molecule `CCN(CC)c1ccc2c(-c3ccccc3C(=O)N3CCN(C(=O)CC[C@H](NC(=O)CCNC(=O)[C@H](CCCN=C(N)N)NC(=O)[C@H](CCCN=C(N)N)NC(=O)CO[C@H]4CC[C@@]5(C)[C@@H](CC[C@@H]6[C@@H]5CC[C@]5(C)[C@@H]([C@H](C)CCCC(C)C)CC[C@@H]65)C4)C(=O)NCCC(=O)NCC(=O)N[C@@H](CCC(=O)O)C(=O)N[C@H](C(=O)N[C@@H](CC(N)=O)C(=O)N[C@@H](CC(C)C)[C@@H](O)CC(=O)N[C@H](C(=O)N[C@@H](C)C(=O)N[C@@H](CCC(=O)O)C(=O)N[C@@H](Cc4ccccc4)C(N)=O)C(C)C)C(C)C)CC3)c3ccc(=[N+](CC)CC)cc-3oc2c1` (X4-RR[βAla]E(Piperazinyl(4-RhodamineB))[βAla]GEVN[Sta]VAEF-NH2), the inhibition entry in assay [1] is “inactive”.
